Measured values gathered from unrelated publications.
Protocols differ between the studies behind these lines.
Sample: plasma

Cc1cc(S(=O)(=O)NC2CC(N3CC[C@@H](OC4CN(c5cccc6c5n(C)c(=O)n6C5CCC(=O)NC5=O)C4)[C@H](F)C3)C2)ccc1Nc1ncc(C(F)(F)F)c(N2CCC[C@](C)(O)C2)n1 (stereo partly drawn)
Vd (rat; intravenous; 2 mg/kg): 10 L/kg

CC(=O)O[C@@H]1CC[C@@]2(C)[C@@H](CC[C@]3(C)[C@@H]2C(=O)C=C2[C@@H]4[C@@H](C)[C@H](C)CC[C@]4(C)CC[C@]23C)[C@@]1(C)C(=O)O
Vd/F (female Wistar rat; oral; 1 mg/kg; single dose): 0.28 L/kg

CCCc1nc2c(C)cc(-c3nc4ccccc4n3C)cc2n1Cc1ccc(-c2ccccc2C(=O)O)cc1
Vd/F (male Sprague-Dawley rat; oral; 8 mg/kg; single dose): 46.1 L/kg

CNS(=O)(=O)c1ccc(Nc2ncc(C(F)(F)F)c(N3CCC[C@](C)(O)C3)n2)c(C)c1
Vd (rat; intravenous; 2 mg/kg): 3 L/kg

Cc1nc(Nc2ncc(C(=O)Nc3c(C)cccc3Cl)s2)cc(N2CC[C@@H](O)C2)n1
Vd (male Sprague-Dawley rat; intravenous; 1 mg/kg): 0.9 L/kg

C[C@H]1Oc2cc(cnc2N)-c2c(nn(C)c2C#N)CN(C)C(=O)c2ccc(F)cc21
Vd/F (male Sprague-Dawley rat; oral; 50 mg/kg; single dose): 19 L/kg

C1=C/COCc2cc(ccc2OCCN2CCCC2)Nc2nccc(n2)-c2cccc(c2)COC/1
Vd/F (male Sprague-Dawley rat; oral; 36 mg/kg): 192 L

CNC(=O)c1cc(Oc2ccc(NC(=O)Nc3ccc(Cl)c(C(F)(F)F)c3)cc2)ccn1
Vd/F (male Sprague-Dawley rat; oral; 100 mg/kg; single dose): 112 L/kg

Cc1cc(S(=O)(=O)NC2CC(N3CCN(CC4CCN(c5cccc6c5n(C)c(=O)n6C5CCC(=O)NC5=O)CC4)CC3)C2)ccc1Nc1ncc(C(F)(F)F)c(N2CCC[C@](C)(O)C2)n1 (stereo partly drawn)
Vd (rat; intravenous; 2 mg/kg): 10 L/kg
